# CHO parental Ca: signal in parental CHO cells, OX1R antagonist counter-screen; parental CHO-K1, ATP-induced calcium, Fluo-8 fluorescence; inhibition, % at 5.6 µM; 330,000 compounds, 0.63% hits;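 active = inhibition above that plate's mean sample inhibition plus 3 SD, cut at about 26% in these data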;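 also: 0% = ATP-challenged DMSO wells and 100% = DMSO wells without ATP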
#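 Material – parental CHO cells · Reagent – ATP stimulus · Compound – single nominal dose of 5.6 µM per compound · Detection – Fluo-8 fluorescence · Read-out basis – percent inhibition of calcium signal · Controls – ATP-challenged DMSO wells low, unchallenged DMSO wells high · Repeats – no replicates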
# OXTR ag: activates the human oxytocin receptor; P30559; CHO-OTR cells, Fluo-8 calcium fluorescence; normalized: DMSO 0%, oxytocin 100%; activation, % at 3 µM; 320,000 compounds, 0.32% hits; AID 2435;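 active = activation above the mean of all tested compounds plus 3 SD, cutoff set per screening run, cut at about 20% in these data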;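 also: peak over basal fluorescence ratio from a 100 s FLIPR kinetic read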
# Target sequence (P30559 whole entry, looked up): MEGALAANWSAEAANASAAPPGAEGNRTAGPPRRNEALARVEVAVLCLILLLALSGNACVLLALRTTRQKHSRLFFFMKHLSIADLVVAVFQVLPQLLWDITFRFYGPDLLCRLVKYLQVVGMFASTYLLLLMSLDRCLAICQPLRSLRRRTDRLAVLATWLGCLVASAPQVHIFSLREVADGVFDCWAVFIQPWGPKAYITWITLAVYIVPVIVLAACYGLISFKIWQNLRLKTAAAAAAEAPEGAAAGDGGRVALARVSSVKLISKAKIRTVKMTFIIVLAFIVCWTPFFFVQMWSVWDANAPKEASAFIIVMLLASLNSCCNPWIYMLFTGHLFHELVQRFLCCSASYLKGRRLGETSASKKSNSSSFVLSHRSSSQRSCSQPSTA
# OXTR potentiate: human OXTR potentiation; CHO-OTR cells, Fluo-8 calcium fluorescence, potentiator mode; 0% = oxytocin EC15, 100% = EC100; 320,000 compounds, 0.061% hits; P30559; activation, % at 3 µM;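 active = activation above that plate's cutoff, the mean activation of tested compounds plus 3 SD, cut at about 6.6% in these data, passing the limit was not always enough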;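 also: 100% uses oxytocin at 75 nM as the full agonist control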
#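 Measured by – Fluo-8 calcium dye fluorescence · Test system – human OTR in CHO cells · Dosing – one concentration, 3.0 µM compound · Controls – EC15 oxytocin alone as 0%, 75 nM oxytocin as 100% · Evaluation – normalized max/min fluorescence ratio, % activation · Timing – 6 min pre-incubation, 100 s read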
# OX1R antag-1: antagonists of human orexin 1 receptor (OX1R); O43613; OX1R-expressing cells, FRET antagonist read-out; inhibition, % at 6.6 µM; 330,000 compounds, 1.8% hits; in the data active = inhibition mostly above about 38%, no sharp cut-off; inactive = mostly below about 40%;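 also: 0% = agonist challenge alone and 100% = reference antagonist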
# V1aR counter: V1a receptor agonism, counter-screen for OXTR agonists; activation, % at 3 µM; 320,000 compounds, 0.25% hits; AID 2797; P37288; CHO-V1R cells, Fluo-8 calcium fluorescence, agonist mode; 0% DMSO, 100% 3 nM vasopressin;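 active = activation above the mean activation of all tested compounds plus 3 SD, per screening run, cut at about 20% in these data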;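 also: signal is peak over basal fluorescence ratio across a 100 second FLIPR read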
# OX1R antag-2: human HCRTR1 antagonism; O43613; CHO/OX1R cells, Fluo-8 calcium fluorescence, orexin A; inhibition, % at 5 µM; 330,000 compounds, 0.43% hits;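 active = inhibition above its plate's threshold, mean inhibition of all tested compounds on the plate plus 3 SD, cut at about 37% in these data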;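 also: 0% = orexin A challenge wells and 100% = SB-334867-A antagonist wells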
# An asterisk follows results filed as active; . = not tested or not shown. Most compounds without a hit are left out; they make up all but 2.7% or so of the library.
SMILES,CHO parental Ca,OXTR ag,OXTR potentiate,OX1R antag-1,V1aR counter,OX1R antag-2
O=C(NCc1ccc(F)cc1)c1cc(-c2ccco2)on1,32*,-2,8,2,0,38
Cc1ccc(OCC(=O)Nc2ccc([N+](=O)[O-])cn2)cc1C,42*,-2,-16,18,0,-8
Cc1nnc(N2C(=O)c3cccc4c([N+](=O)[O-])ccc(c34)C2=O)s1,12,-2,-8,42*,-1,10
Cc1onc(-c2ccccc2)c1NC(=O)N(CCC#N)Cc1ccccc1,-20,1,4,15,-1,-19
C=CCn1c(=N)c(C(=O)NCCCOC)cc2c(=O)n3cccc(C)c3nc21,-5,1,2,61*,0,-20
Cc1cc2cc(OCC(=O)O)ccc2n1C,-2,2,-16,59*,6,-7
CCOC(=O)c1cc(-c2cccc([N+](=O)[O-])c2)on1,19,0,-11,26,0,11
O=C(NCC(=O)N1CCN(S(=O)(=O)c2ccccc2F)CC1)c1ccc(Br)o1,-14,-1,-2,-10,0,-22
Cc1cc(O)ccc1C1(c2ccc(O)cc2C)OC(=O)c2ccccc21,-6,7,-8,12,6,8
COC(=O)Cn1cnc2c(Cl)nc(F)nc21,-20,.,.,11,.,6
COc1ccc(C2/C=C\CN(S(=O)(=O)c3ccc(C)cc3)CC(=O)N2Cc2cccc(F)c2)cc1 (centres undefined),-14,.,.,50*,.,44
COc1cc(/C=N/NC(=O)c2nnn(-c3nonc3N)c2C(C)C)ccc1OCc1ccc(F)cc1,49*,3,-9,8,6,35
Cc1ccc(C(=O)/C=C/c2cn(CC(O)CN3CCOCC3)c3ccccc23)cc1 (centres undefined),3,7,-8,5,8,0
COc1ccc(N(C)S(=O)(=O)c2cccc(C(=O)NCc3ccc(C)cc3)c2)cc1,-16,0,-7,13,1,1
CCOc1cc(CNCCSc2nnnn2C)cc(Br)c1OCc1ccccc1,66*,8,-12,11,14,51*
O=C(Nc1ccc(Br)cc1)c1ccc(F)c(S(=O)(=O)NCc2cccs2)c1,0,12,-9,94*,8,55*
CCCCC(=O)Nc1nc2ccc3nc(C)sc3c2s1,-18,-1,-3,52*,-1,-11
c1ccc2nc3c(nc2c1)CCc1nonc1-3,-2,0,2,44*,0,7
COC(=O)c1cccc(S(=O)(=O)N(Cc2ccco2)Cc2cc3ccc(OC)cc3[nH]c2=O)c1,-18,3,-12,40*,2,15
COc1ccccc1C(=O)NNC(=S)NC(=O)c1cccs1,18,30*,-17,34,51*,20
Cc1ccc(NC(=O)CN(C)C(=O)COc2ccccc2-c2ccccc2)cc1,-8,0,-2,22,2,18
COc1ccc(NC(=O)c2cc(Br)ccc2Cl)c([N+](=O)[O-])c1,31*,-2,3,35,-1,14
COc1ccc(NC2=NCC(Cc3ccc(Br)cc3)S2)cc1 (centres undefined),-3,5,-13,6,4,-19
C=CCn1c(SCC(=O)NC2CC2)nc2sc(CC)cc2c1=O,-17,0,-4,12,0,-16
CC(C)Oc1ccc(S(=O)(=O)N2CCOCC2)cc1NC(=O)c1cc([N+](=O)[O-])ccc1N1CCOCC1,-10,-1,-1,17,0,-13
SMILES,CHO parental Ca,OXTR ag,OXTR potentiate,OX1R antag-1,V1aR counter,OX1R antag-2
COc1cc2c(C(=O)N3CCN(c4cccc(Cl)c4)CC3)cn(CC(C)C)c(=O)c2cc1OC,-30,1,-25,19,2,-29
COc1ccc(C(=O)NCC(=O)NCC(=O)OCc2ccc(Br)cc2)cc1,-17,-1,5,25,0,-31
CC(C)NC(=S)NC(=O)c1ccc(Cl)cc1Cl,-19,-3,-4,4,-1,-32
Cc1nn(CC(=O)NCCN2CCOCC2)c(=O)c2cc3sccc3n12,-3,1,-2,7,0,-2
COc1ccc(C(=O)Nc2ccccc2C(=O)O)cc1Cl,3,-1,-2,18,2,-2
Cc1cc(Br)ccc1NC(=O)CN1C(=O)C2C3CC(c4ccccc4)C(C3)C2C1=O (centres undefined),31*,14,-12,10,6,40
NC(=O)c1oc2ccccc2c1NC(=O)c1ccc([N+](=O)[O-])o1,4,3,-6,48*,0,-15
